From ChEMBL document CHEMBL1144433, “1-Amino-1,2,3,4-tetrahydronaphthalene-2-carboxylic acid as a Tic mimetic: application in the synthesis of potent human melanocortin-4 receptor selective agonists” (Bioorg Med Chem Lett, 2005) come the findings set out here.

A word on the IC50: it is the midpoint of a concentration-inhibition curve. A low value points to inhibition by little substance. In general, bioavailability refers to the share of a dose that reaches the circulation, judged against a reference dose that is usually intravenous. Low readings indicate poor availability, high ones good availability. For orientation: half-life means the time in which the quantity being followed falls by half. The term clearance denotes the volume of plasma or blood freed of the substance per unit of time. Higher therefore signals efficient removal. For orientation: Tmax means the time from dosing to the highest level.

Structures are written as SMILES.

Data set [1] concerns the target Melanocyte-stimulating hormone receptor (Homo sapiens, UniProt Q01726). Put plainly: Concentration required for 50% inhibition by displacement of [125I]NDP-alpha-MSH of human MC1R expressed in CHO cells. Type of data set: cell-based. (In general: Loss of bound radioactivity is the signal in a displacement assay; it reports binding, not function.)
The target in data set [2] is Melanocortin receptor 3 (Homo sapiens, UniProt P41968). Description: Concentration required for 50% inhibition by displacement of [125I]NDP-alpha-MSH of human MC3R expressed in CHO cells. In kind it is cell-based.
The target in data set [3] is Melanocortin receptor 4 (Homo sapiens, UniProt P32245). Put plainly: Concentration required for 50% inhibition by displacement of [125I]NDP-alpha-MSH of human MC4R expressed in CHO cells. Type of data set: cell-based. In a few lines: (§1)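 Competition binding against [125I]-NDP-α-MSH at human melanocortin receptors expressed in CHO cells. Values are means ± standard error from at least three determinations.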

In data set [4] the target is Melanocortin receptor 5 (Homo sapiens, UniProt P33032). Put plainly: Concentration required for 50% inhibition by displacement of [125I]NDP-alpha-MSH of human MC5R expressed in CHO cells. In kind it is cell-based. In a few lines: as §1
Data set [5] can be described thus: Pharmacokinetic parameter F studied in dog. Conditions: in vivo. In kind it is ADME, organism-based, Canis lupus familiaris. The gist of the method: (§2)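 Beagle dogs were dosed with a solution in EtOH/PEG/water (1:4:5), 0.5 mg iv and 2.0 mg/kg po. F, clearance, Vdss, t1/2 and tmax were derived from these doses.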
Data set [6] in a line: Pharmacokinetic parameter F studied in rat. In kind it is ADME, organism-based. The conditions noted are these: in vivo. The gist of the method: (§3)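 Sprague–Dawley rats were dosed with a EtOH/PEG/water (1:4:5) solution, 1 mg/kg iv and 4 mg/kg po. F, clearance, Vdss and t1/2 were derived from these doses.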
A short description of data set [7]: Pharmacokinetic parameter hal life studied in dog. Type of data set: ADME, organism-based, Canis lupus familiaris. Conditions: in vivo. The gist of the method:
as §2

A short description of data set [8]: Pharmacokinetic parameter hal life studied in rat. Conditions: in vivo. In kind it is ADME, organism-based. The gist of the method:
as §3

The nature of data set [9]: Pharmacokinetic parameter Cl(clearance) studied in dog. Type of data set: ADME, organism-based, Canis lupus familiaris. The conditions noted are these: in vivo. The gist of the method: as §2
The nature of data set [10]: Pharmacokinetic parameter Cl(clearance) studied in rat. In kind it is ADME, organism-based. The conditions noted are these: in vivo. The gist of the method:
as §3

Data set [11] can be described thus: Pharmacokinetic parameter Vdss studied in dog. In kind it is ADME, organism-based, Canis lupus familiaris. Conditions: in vivo, read-out: Vdss. In a few lines:
as §2

Data set [12] is described as follows: Pharmacokinetic parameter Vdss studied in rat. Type of data set: ADME, organism-based. The conditions noted are these: in vivo, read-out: Vdss. In a few lines: as §3
Data set [13] can be described thus: Pharmacokinetic parameter max half life studied in dog. Conditions: in vivo. Type of data set: ADME, organism-based, Canis lupus familiaris. In a few lines:
as §2

Chain of Melanocortin receptor 3 (P41968 whole entry): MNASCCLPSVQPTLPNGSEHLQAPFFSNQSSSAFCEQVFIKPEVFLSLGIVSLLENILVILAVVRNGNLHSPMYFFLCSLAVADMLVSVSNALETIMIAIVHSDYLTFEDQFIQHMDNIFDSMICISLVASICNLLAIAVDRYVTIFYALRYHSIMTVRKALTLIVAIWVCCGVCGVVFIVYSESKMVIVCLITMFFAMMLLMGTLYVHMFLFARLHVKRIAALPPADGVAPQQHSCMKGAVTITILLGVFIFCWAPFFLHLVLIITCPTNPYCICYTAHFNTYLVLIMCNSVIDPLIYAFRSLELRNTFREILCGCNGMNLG
Chain of Melanocortin receptor 5 (P33032 whole entry): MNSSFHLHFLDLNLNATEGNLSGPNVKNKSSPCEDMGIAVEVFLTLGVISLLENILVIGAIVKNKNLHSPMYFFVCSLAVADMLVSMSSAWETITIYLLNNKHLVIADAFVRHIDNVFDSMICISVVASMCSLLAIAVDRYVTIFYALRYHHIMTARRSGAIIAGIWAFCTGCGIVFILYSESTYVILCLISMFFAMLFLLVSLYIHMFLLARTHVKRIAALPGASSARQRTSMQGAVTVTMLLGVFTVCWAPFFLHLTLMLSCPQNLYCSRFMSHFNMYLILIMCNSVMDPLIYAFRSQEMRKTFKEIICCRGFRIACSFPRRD
Chain of Melanocortin receptor 4 (P32245 whole entry): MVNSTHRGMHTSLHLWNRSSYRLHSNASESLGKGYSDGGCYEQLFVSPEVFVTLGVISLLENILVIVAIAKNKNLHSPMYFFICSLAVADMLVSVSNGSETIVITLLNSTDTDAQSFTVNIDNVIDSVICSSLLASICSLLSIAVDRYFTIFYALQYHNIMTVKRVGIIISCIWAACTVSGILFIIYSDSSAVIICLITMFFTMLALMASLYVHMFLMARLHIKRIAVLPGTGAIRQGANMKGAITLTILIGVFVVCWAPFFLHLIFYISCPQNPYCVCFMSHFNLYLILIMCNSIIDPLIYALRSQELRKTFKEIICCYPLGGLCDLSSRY
Chain of Melanocyte-stimulating hormone receptor (Q01726 whole entry): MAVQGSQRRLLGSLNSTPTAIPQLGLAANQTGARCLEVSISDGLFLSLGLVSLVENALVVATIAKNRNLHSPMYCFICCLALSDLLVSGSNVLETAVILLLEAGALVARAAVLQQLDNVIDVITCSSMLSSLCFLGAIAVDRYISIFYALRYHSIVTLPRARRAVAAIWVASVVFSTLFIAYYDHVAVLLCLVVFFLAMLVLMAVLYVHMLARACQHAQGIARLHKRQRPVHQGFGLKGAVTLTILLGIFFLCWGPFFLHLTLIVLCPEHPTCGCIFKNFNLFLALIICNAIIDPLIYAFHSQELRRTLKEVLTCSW

For `CC(C)(C)NC(=O)C1(C2CCCCC2)CCN(C(=O)[C@@H](Cc2ccc(Cl)cc2)NC(=O)C2CCCc3ccccc3C2N)CC1` (some centres undefined), the 50% inhibitory concentration (IC50) in data set [1] is 220 nM; in [2], 97 nM; in [3], 1.1 nM; in data set [4], 54 nM.
As for `CC(C)(C)NC(=O)C1(C2CCCCC2)CCN(C(=O)[C@@H](Cc2ccc(Cl)cc2)NC(=O)C2Cc3ccccc3C2N)CC1` (some centres undefined), the concentration for half-maximal inhibition (IC50) in data set [1] turned out to be 1400 nM; in data set [2] it was 83 nM; in [3] it was 1.9 nM; in data set [4], 34 nM.
In the case of `CC(C)(C)NC(=O)C1(C2CCCCC2)CCN(C(=O)[C@@H](Cc2ccc(Cl)cc2)NC(=O)[C@H]2CCc3ccccc3[C@H]2N)CC1`, the concentration for half-maximal inhibition (IC50) in [1] worked out at 530 nM; in data set [2], 120 nM; in data set [3], 0.37 nM; in [4], 64 nM. Also, the values for the bioavailability in data set [5] and in [6] were 42% and 11%, respectively. Further, the figures for the half-life in data set [7] and in data set [8] were 3.4 h and 2 h, respectively. In addition, the clearance in data set [9] is 11 mL/min/kg; in data set [10], 35 mL/min/kg. For the same compound, the Vd in data set [11] is 2.9 L/kg; in data set [12], 3.9 L/kg. In addition, the time of peak concentration (Tmax) in [13] is 2 h.
Take `CC(C)(C)NC(=O)C1(C2CCCCC2)CCN(C(=O)[C@@H](Cc2ccc(Cl)cc2)NC(=O)[C@@H]2CCc3ccccc3[C@@H]2N)CC1`: the half-maximal inhibitory concentration (IC50) was found to be 980 nM in [1], 32 nM in data set [2], 0.77 nM in data set [3] and 24 nM in data set [4].
With `CC(C)(C)NC(=O)C1(C2CCCCC2)CCN(C(=O)[C@@H](Cc2ccc(Cl)cc2)NC(=O)[C@H]2CCc3ccccc3[C@@]2(C)N)CC1`, the concentration for half-maximal inhibition (IC50) in data set [1] was found to be 620 nM; in data set [2] it was 170 nM; in data set [3], 1.1 nM; in [4], 31 nM.
